Results taken from ChEMBL document CHEMBL1139173, “Novel selective human mitochondrial kinase inhibitors: design, synthesis and enzymatic activity” (Bioorg Med Chem, 2007).
pIC50: −log10 of the molar value. Calls of active or inactive are those of the source. The rule behind the calls is not given here.

Key:
[1] = biological target: T1, Thymidine kinase, cytosolic (Homo sapiens, UniProt P04183); assay: Inhibition of human TK1 assessed as [methyl-3H]dThd phosphorylation
T1 sequence (P04183 whole entry): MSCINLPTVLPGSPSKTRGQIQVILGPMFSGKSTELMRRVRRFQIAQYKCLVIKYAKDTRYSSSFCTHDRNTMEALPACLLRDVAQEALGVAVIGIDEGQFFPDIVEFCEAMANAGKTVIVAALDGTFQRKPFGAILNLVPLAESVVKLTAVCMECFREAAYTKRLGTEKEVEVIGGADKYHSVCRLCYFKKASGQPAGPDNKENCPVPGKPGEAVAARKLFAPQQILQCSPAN
Outline: (§1)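 Purified recombinant GST-fusion kinases (from pGEX-5X-1 cDNAs) assayed in 50 mM Tris–HCl pH 8.0, 2.5 mM MgCl₂, 10 mM DTT, 0.5 mM CHAPS, 3 mg/mL BSA, 2.5 mM ATP, 0.25 µCi [methyl-³H]dThd (2 µM), ± varying inhibitor levels, 37 °C for 30 min. Reactions spotted on DE-81 filter disks, washed, and counted by scintillation. IC50 is the concentration halving dThd phosphorylation.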

[2] = biological target: T2, Thymidine kinase 2, mitochondrial (Homo sapiens, UniProt O00142); assay: Inhibition of human TK2 assessed as [methyl-3H]dThd phosphorylation; outline: as §1
T2 sequence (O00142 whole entry): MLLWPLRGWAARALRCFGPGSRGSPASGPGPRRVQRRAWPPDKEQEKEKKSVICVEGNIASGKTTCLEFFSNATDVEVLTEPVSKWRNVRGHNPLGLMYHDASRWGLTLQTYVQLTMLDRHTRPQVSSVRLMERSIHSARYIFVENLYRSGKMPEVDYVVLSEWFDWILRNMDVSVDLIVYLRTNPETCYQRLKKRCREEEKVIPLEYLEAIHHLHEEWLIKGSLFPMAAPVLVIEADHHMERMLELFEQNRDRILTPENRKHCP

Thymidine kinase [3] = biological target: T3, Thymidine kinase (Human alphaherpesvirus 1, UniProt Q9QNF7); assay: Inhibition of HSV1 TK assessed as [methyl-3H]dThd phosphorylation; outline: as §1
T3 sequence (Q9QNF7 whole entry): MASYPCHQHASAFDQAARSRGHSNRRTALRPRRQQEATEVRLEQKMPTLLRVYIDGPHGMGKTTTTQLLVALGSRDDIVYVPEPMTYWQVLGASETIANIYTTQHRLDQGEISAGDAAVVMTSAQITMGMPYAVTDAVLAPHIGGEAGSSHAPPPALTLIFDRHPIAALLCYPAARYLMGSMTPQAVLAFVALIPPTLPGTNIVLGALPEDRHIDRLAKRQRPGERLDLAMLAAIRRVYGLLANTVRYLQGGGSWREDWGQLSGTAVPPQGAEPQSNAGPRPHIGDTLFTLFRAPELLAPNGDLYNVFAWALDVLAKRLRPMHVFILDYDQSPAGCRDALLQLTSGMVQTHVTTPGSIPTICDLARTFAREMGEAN

Deoxynucleoside kinase = biological target: T4, Deoxynucleoside kinase (Drosophila melanogaster, UniProt Q9XZT6); assay: Inhibition of Drosophila melanogaster dNK assessed as [methyl-3H]dThd phosphorylation
T4 sequence (Q9XZT6 whole entry): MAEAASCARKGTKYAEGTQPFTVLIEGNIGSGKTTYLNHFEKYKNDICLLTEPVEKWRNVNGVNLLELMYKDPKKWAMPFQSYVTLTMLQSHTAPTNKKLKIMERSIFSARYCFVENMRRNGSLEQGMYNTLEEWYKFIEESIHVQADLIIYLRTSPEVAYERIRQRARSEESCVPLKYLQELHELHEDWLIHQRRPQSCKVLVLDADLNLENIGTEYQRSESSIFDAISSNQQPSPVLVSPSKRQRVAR
Outline: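 Purified recombinant enzyme expressed as a GST fusion. Mix: 50 mM Tris–HCl pH 8.0, 2.5 mM MgCl2, 10 mM DTT, 0.5 mM CHAPS, 3 mg/mL BSA, 2.5 mM ATP, 2 µM [methyl-3H]dThd (0.25 µCi). Incubated 37 °C, 30 min, with varied inhibitor levels. Aliquots spotted on DE-81 disks, washed, scintillation-counted.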

Thymidine kinase [4] = biological target: T5, Thymidine kinase (Varicella-zoster virus (strain Dumas) (HHV-3) (Human herpesvirus 3), UniProt P09250); assay: Inhibition of VZV TK assessed as [methyl-3H]dThd phosphorylation; parameters: species or system Human alphaherpesvirus 3
T5 sequence (P09250 whole entry): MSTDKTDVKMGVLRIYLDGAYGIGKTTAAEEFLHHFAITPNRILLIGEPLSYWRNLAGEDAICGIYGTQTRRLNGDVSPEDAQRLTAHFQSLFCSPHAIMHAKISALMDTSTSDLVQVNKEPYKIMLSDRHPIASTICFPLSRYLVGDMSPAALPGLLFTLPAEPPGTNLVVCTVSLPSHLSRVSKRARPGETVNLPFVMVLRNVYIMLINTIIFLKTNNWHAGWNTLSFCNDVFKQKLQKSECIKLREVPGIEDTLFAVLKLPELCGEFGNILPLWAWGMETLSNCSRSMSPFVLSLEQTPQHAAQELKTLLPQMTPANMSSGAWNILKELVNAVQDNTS

[5] = Toxicity against human fibroblast cells assessed as alteration of cellular viability upto 60 uM; assay type: cell-based
Outline: (§2)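 Primary fibroblasts from healthy-volunteer forearm skin biopsies were used stationary. They were kept at 37 °C in 5% CO₂ in one of two media: permissive DMEM UP (4.5 g/l glucose, 10% FCS, 50 µg/ml uridine) or restrictive GAL (glucose-free RPMI, 50 µM galactose, 10% dialyzed FCS). Cells were exposed to a range of concentrations for 1 week. Viability was counted by trypan blue exclusion.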

[6] = Toxicity against human fibroblast cells assessed as alteration of mitochondrial function up to 60 uM; assay type: cell-based; outline: as §2
[7] = biological target: T2, Thymidine kinase 2, mitochondrial; assay: Inhibition of human fibroblast mitochondrial TK2 using dThd substrate
Outline: (§3)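 Done on mitochondria isolated from human fibroblasts rather than on recombinant enzymes. TK2 activity was measured with dThd or dCyd as substrate. dGK activity was measured as a control. Read-out was IC50.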

[8] = Toxicity assessed as inhibition of mitochondrial function in normal fibroblasts upto 100 uM; assay type: cell-based; conditions: human, fibroblast; outline: as §2
[9] = Toxicity assessed as inhibition of mitochondrial function in human fibroblasts above 100 uM; assay type: cell-based; conditions: fibroblast; outline: as §2
Homo sapiens = species: Homo sapiens; assay: Inhibition of human fibroblast mitochondrial cytochrome c oxidase
Outline: (§4)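 Stationary normal skin fibroblasts were exposed to various concentrations for one week in permissive medium (glucose, uridine, 10% FCS). Cytochrome c oxidase (complex IV) and succinate dehydrogenase (complex II) activities were then assayed. COX/SDH ratios were calculated, with SDH as the mtDNA-independent control.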

Fibroblast [10] = assay: Decrease in cytochrome c oxidase to succinate dehydrogenase ratio in human fibroblasts; assay type: functional, cell-based; outline: as §4
Fibroblast [11] = assay: Decrease in nuclear DNA in human fibroblasts at 100 uM; assay type: functional; parameters: scale not given: the % may be the effect or the level left
[12] = biological target: T2, Thymidine kinase 2, mitochondrial; assay: Inhibition of human fibroblast mitochondrial TK2 using dCyd substrate; outline: as §3
[13] = biological target: T6, Deoxyguanosine kinase, mitochondrial (Homo sapiens, UniProt Q16854); assay: Inhibition of human fibroblast mitochondrial deoxyguanosine kinase; outline: as §3
T6 sequence (Q16854 whole entry): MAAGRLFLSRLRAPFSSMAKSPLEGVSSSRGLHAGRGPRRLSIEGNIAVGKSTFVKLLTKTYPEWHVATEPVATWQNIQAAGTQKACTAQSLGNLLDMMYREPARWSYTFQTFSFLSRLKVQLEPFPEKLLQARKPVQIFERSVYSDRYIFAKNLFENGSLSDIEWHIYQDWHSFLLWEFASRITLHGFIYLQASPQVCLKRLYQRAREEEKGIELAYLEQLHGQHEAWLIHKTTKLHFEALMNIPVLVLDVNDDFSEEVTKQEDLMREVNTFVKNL

[14] = biological target: Deoxyguanosine kinase, mitochondrial (Homo sapiens) (UniProt Q16854); assay: Inhibition of human fibroblast mitochondrial deoxyguanosine kinase

SMILES | pIC50 [1] | pIC50 [2] | pIC50 (Thymidine kinase [3]) | pIC50 (Deoxynucleoside kinase) | pIC50 (Thymidine kinase [4]) | further results
Cc1cn([C@@H]2O[C@H](CO)[C@@H](O)[C@@H]2OCc2ccccc2)c(=O)[nH]c1=O | < 3.00 | 3.10 | < 3.00 | < 3.00 | < 3.00 | –
Nc1nc2c(ncn2[C@@H]2O[C@H](CO)[C@@H](O)[C@@H]2O)c(=O)[nH]1 | < 3.30 | < 3.30 | < 3.30 | < 3.30 | < 3.30 | –
NCCCC(=O)O[C@H]1[C@H](O)[C@@H](CO)O[C@H]1n1cc(/C=C/Br)c(=O)[nH]c1=O | < 3.30 | 3.73 | 4.77 | 3.80 | 5.44 | –
Cc1cn([C@@H]2O[C@H](CO)[C@@H](O)[C@@H]2O)c(=O)[nH]c1=O | – | – | 4.62 | – | – | –
O=c1[nH]c(=O)n([C@@H]2O[C@H](CO)[C@@H](O)[C@@H]2O)cc1/C=C/Br [SORIVUDINE] | < 3.30 | 4.37 | 5.44 | 4.55 | 5.49 | –
CCCCCCCC(=O)O[C@H]1[C@H](O)[C@@H](CO)O[C@H]1n1cc(/C=C/Br)c(=O)[nH]c1=O | – | – | ≤ 3.00 | – | – | –
COCC(=O)O[C@H]1[C@H](O)[C@@H](CO)O[C@H]1n1cc(/C=C/Br)c(=O)[nH]c1=O | – | – | 4.08 | 3.67 | – | –
COc1ccc(CC(=O)O[C@H]2[C@H](O)[C@@H](CO)O[C@H]2n2cc(/C=C/Br)c(=O)[nH]c2=O)cc1 | – | 4.36 | 4.17 | 3.74 | 4.41 | –
CCCCCCCC(=O)O[C@H]1[C@H](O)[C@@H](CO)O[C@H]1n1cc(C)c(=O)[nH]c1=O | < 3.00 | 3.92 | < 3.00 | < 3.00 | < 3.00 | –
Nc1ccn([C@@H]2O[C@H](CO)[C@@H](O)[C@@H]2O)c(=O)n1 [CYTARABINE] | – | – | < 3.00 | – | – | –
CCCCC(=O)O[C@H]1[C@H](O)[C@@H](CO)O[C@H]1n1cnc2c(=O)[nH]c(N)nc21 | < 3.30 | < 3.30 | < 3.30 | < 3.30 | < 3.30 | –
CC(C)(C)OC(=O)NCCCCCCCC(=O)O[C@H]1[C@H](O)[C@@H](CO)O[C@H]1n1cc(/C=C/Br)c(=O)[nH]c1=O | – | 5.19 | 3.35 | 4.13 | 3.46 | –
CCCCCCCCn1c(=O)c(C)cn([C@@H]2O[C@H](CO)[C@@H](O)[C@@H]2O)c1=O | < 3.30 | < 3.30 | < 3.30 | < 3.30 | < 3.30 | –
O=C(Cc1ccccc1)O[C@H]1[C@H](O)[C@@H](CO)O[C@H]1n1cc(/C=C/Br)c(=O)[nH]c1=O | – | 4.13 | 3.61 | 3.38 | 3.57 | –
NCCCCCC(=O)O[C@H]1[C@H](O)[C@@H](CO)O[C@H]1n1cc(/C=C/Br)c(=O)[nH]c1=O | < 3.30 | < 3.30 | 3.49 | < 3.30 | 4.03 | –
CCCCCCCCCC(=O)O[C@H]1[C@H](O)[C@@H](CO)O[C@H]1n1cc(/C=C/Br)c(=O)[nH]c1=O | – | – | < 3.00 | – | – | Activity [5]: Non-toxic; Activity [6]: Not Active; pIC50 [7]: 4.40; Activity [8]: Active; Activity [9]: Toxic; Activity (Homo sapiens): Active; Activity (Fibroblast [10]): Active; Activity (Fibroblast [11]): 50%; pIC50 [12]: 4.01; pIC50 [13]: < 3.00; pIC50 [14]: < 3.00
CCCCCCCCO[C@H]1[C@H](O)[C@@H](CO)O[C@H]1n1cc(C)c(=O)[nH]c1=O | – | – | < 3.00 | – | – | –
CCCCCCCCO[C@H]1[C@H](O)[C@@H](CO)O[C@H]1n1cc(C)c(=O)n(CCCCCCCC)c1=O | – | < 3.00 | < 3.00 | < 3.00 | < 3.00 | –
CCCCC(=O)O[C@H]1[C@H](O)[C@@H](CO)O[C@H]1n1cc(C)c(=O)[nH]c1=O | – | – | < 3.00 | – | – | –
CCCCCCCC(=O)Nc1nc2c(ncn2[C@@H]2O[C@H](CO)[C@@H](O)[C@@H]2OC(=O)CCCCCCC)c(=O)[nH]1 | < 3.30 | < 3.30 | < 3.30 | < 3.30 | < 3.30 | –
CCCCCCCCCC(=O)N[C@H]1[C@H](O)[C@@H](CO)O[C@H]1n1cc(C)c(=O)[nH]c1=O | – | 3.32 | < 3.30 | < 3.30 | < 3.30 | –
CC(C)(C)OC(=O)NCCCCCCCCCCCC(=O)O[C@H]1[C@H](O)[C@@H](CO)O[C@H]1n1cc(/C=C/Br)c(=O)[nH]c1=O | – | 5.42 | < 3.30 | ≤ 3.30 | < 3.30 | –
CC(C)(C)OC(=O)NCCCC(=O)O[C@H]1[C@H](O)[C@@H](CO)O[C@H]1n1cc(/C=C/Br)c(=O)[nH]c1=O | – | 4.26 | 3.31 | 3.88 | 3.89 | –
CC(C)(C)OC(=O)NCCCCCC(=O)O[C@H]1[C@H](O)[C@@H](CO)O[C@H]1n1cc(/C=C/Br)c(=O)[nH]c1=O | – | 4.21 | ≤ 3.30 | 4.11 | 3.56 | –
CCCCCCCC(=O)O[C@H]1[C@H](O)[C@@H](CO)O[C@H]1n1cnc2c(=O)[nH]c(N)nc21 | < 3.30 | < 3.30 | < 3.30 | < 3.30 | < 3.30 | –
CCCCCCCCCC(=O)O[C@H]1[C@H](O)[C@@H](CO)O[C@H]1n1cc(C)c(=O)[nH]c1=O | – | – | ≤ 3.00 | – | – | –
CCCCCCCCCCCC(=O)O[C@H]1[C@H](O)[C@@H](CO)O[C@H]1n1cc(C)c(=O)[nH]c1=O | ≤ 3.00 | – | ≤ 3.00 | – | – | –
